Results as given in the M2OR odorant receptor database.
Residue numbers refer to the chain shown, from its start.

What was measured:
Details in all cases: stereoisomer not certain
OR2T11 (Homo sapiens) = molecular target: T1, OR2T11 (Homo sapiens) (UniProt Q8NH01)
T1 sequence (whole entry): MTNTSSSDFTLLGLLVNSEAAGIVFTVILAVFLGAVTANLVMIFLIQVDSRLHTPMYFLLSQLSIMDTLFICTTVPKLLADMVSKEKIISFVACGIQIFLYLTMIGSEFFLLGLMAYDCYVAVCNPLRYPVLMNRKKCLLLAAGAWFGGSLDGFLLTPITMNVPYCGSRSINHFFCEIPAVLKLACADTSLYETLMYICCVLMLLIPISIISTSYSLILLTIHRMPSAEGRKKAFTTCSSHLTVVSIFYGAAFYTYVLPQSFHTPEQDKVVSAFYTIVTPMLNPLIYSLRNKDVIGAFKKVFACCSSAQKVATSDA
How it was run: (§1)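 Each entry records the cell line, G-protein, co-transfected protein and tags used. Methods varied with the source, often transient luciferase assays in mammalian cell lines. A receptor–molecule pair is called responsive (active) if the original authors judged its signal statistically different from baseline and non-responsive (inactive) otherwise.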

OR2T12 (Homo sapiens) = molecular target: T2, OR2T12 (Homo sapiens) (UniProt Q8NG77)
T2 sequence (whole entry): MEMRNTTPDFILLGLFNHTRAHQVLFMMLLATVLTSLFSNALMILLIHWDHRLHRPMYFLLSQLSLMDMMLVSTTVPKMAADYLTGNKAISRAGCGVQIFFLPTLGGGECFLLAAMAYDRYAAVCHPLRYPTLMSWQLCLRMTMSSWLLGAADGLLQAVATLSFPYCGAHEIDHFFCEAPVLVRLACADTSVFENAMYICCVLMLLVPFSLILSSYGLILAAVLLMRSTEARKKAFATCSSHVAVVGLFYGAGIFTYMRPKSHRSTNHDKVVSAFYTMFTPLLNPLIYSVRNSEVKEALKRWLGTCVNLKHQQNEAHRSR
How it was run: as §1

OR2T2 (Homo sapiens) = molecular target: T3, OR2T2 (Homo sapiens) (UniProt Q6IF00)
T3 sequence (whole entry): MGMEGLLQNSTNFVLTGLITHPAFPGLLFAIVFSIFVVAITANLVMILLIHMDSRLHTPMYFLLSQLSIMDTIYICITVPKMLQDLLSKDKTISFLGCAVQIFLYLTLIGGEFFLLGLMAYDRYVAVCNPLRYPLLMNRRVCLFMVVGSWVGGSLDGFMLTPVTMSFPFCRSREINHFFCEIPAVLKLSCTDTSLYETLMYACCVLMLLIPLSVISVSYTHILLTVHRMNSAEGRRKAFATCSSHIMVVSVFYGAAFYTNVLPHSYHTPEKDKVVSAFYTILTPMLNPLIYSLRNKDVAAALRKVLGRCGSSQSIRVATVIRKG
How it was run: as §1

OR2T2 L104F L262Q = tested on: T4, OR2T2 L104F L262Q
T4 sequence (whole entry): T3 sequence (whole entry) with L104F, L262Q
How it was run: as §1

OR2T2 L104F = tested on: T5, OR2T2 L104F
T5 sequence (whole entry): T3 sequence (whole entry) with L104F
How it was run: as §1

OR2T2 Q313H = tested on: T6, OR2T2 Q313H
T6 sequence (whole entry): T3 sequence (whole entry) with Q313H
How it was run: as §1

OR2T27 (Homo sapiens) = molecular target: T7, OR2T27 (Homo sapiens) (UniProt Q8NH04)
T7 sequence (whole entry): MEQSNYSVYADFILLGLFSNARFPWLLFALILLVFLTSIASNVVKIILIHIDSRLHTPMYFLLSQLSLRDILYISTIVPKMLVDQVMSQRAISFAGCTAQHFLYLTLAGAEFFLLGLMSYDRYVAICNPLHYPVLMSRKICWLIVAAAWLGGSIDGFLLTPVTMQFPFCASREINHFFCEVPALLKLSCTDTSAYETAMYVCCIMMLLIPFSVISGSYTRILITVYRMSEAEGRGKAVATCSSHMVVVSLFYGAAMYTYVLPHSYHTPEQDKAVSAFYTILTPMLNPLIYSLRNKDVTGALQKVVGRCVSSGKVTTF
How it was run: as §1

OR2T29 (Homo sapiens) = molecular target: T8, OR2T29 (Homo sapiens) (UniProt Q8NH02)
T8 sequence (whole entry): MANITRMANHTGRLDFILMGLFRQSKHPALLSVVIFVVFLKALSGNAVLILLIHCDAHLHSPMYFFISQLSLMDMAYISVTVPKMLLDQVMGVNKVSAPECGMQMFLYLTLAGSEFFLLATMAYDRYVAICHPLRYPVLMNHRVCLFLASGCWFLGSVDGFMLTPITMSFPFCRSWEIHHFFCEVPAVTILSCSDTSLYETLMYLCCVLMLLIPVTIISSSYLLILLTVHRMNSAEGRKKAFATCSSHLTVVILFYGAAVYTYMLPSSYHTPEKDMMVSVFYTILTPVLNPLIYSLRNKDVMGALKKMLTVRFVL
How it was run: as §1

OR2T3 (Homo sapiens) = molecular target: T9, OR2T3 (Homo sapiens) (UniProt Q8NH03)
T9 sequence (whole entry): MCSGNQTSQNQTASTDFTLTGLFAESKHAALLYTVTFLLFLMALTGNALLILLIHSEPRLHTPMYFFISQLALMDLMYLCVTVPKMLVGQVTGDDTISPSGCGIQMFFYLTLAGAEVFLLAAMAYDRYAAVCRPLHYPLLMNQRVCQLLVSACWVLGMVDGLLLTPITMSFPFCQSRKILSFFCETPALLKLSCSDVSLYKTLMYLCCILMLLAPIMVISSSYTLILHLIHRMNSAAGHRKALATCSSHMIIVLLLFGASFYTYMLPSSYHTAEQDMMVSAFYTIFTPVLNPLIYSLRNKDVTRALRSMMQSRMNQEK
How it was run: as §1

OR2T3 L256F = tested on: T10, OR2T3 L256F
T10 sequence (whole entry): T9 sequence (whole entry) with L256F
How it was run: as §1

OR2T3 R298C = tested on: T11, OR2T3 R298C
T11 sequence (whole entry): T9 sequence (whole entry) with R298C
How it was run: as §1

OR2T3 Y109H = tested on: T12, OR2T3 Y109H
T12 sequence (whole entry): T9 sequence (whole entry) with Y109H
How it was run: as §1

OR2T33 (Homo sapiens) = molecular target: T13, OR2T33 (Homo sapiens) (UniProt Q8NG76)
T13 sequence (whole entry): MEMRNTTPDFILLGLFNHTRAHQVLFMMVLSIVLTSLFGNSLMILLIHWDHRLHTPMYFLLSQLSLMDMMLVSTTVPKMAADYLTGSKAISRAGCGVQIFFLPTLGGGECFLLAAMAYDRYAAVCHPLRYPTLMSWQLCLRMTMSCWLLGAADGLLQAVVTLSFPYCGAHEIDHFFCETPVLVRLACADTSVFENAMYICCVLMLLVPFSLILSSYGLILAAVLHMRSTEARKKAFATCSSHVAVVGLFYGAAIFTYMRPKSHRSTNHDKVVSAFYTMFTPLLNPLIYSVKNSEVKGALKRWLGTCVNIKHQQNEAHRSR
How it was run: as §1

OR2T34 (Homo sapiens) = molecular target: T14, OR2T34 (Homo sapiens) (UniProt Q8NGX1)
T14 sequence (whole entry): T9 sequence (whole entry) with Y109H, T202M, M204T, A214T, H239R, P267R
How it was run: as §1

OR2T35 (Homo sapiens) = molecular target: T15, OR2T35 (Homo sapiens) (UniProt Q8NGX2)
T15 sequence (whole entry): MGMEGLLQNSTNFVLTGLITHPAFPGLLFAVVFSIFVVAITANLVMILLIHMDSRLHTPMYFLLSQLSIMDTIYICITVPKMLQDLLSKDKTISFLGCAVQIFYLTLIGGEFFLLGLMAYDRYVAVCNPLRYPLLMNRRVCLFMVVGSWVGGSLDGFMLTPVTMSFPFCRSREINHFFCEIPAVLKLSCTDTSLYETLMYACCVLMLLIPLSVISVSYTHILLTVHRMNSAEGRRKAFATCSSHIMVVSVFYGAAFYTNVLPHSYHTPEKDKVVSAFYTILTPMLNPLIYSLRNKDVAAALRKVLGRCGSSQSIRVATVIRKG
How it was run: as §1

OR2T4 (Homo sapiens) = molecular target: T16, OR2T4 (Homo sapiens) (UniProt Q8NH00)
T16 sequence (whole entry): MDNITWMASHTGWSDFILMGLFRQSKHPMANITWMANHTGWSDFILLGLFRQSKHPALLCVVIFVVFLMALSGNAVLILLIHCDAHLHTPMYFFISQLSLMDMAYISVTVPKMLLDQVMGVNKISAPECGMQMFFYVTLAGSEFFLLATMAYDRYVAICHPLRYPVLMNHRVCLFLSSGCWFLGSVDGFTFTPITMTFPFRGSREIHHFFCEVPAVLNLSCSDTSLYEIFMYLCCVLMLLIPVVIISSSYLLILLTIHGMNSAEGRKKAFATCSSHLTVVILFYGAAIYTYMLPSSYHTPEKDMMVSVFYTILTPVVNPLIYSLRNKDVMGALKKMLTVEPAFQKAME
How it was run: as §1

OR2T5 (Homo sapiens) = molecular target: T17, OR2T5 (Homo sapiens) (UniProt Q6IEZ7)
T17 sequence (whole entry): T8 sequence (whole entry) with R13K, Q24R
How it was run: as §1

OR2T5 K13R K41M G45E = tested on: T18, OR2T5 K13R K41M G45E
T18 sequence (whole entry): T8 sequence (whole entry) with Q24R, K41M, G45E
How it was run: as §1

OR2T5 K13R L134F = tested on: T19, OR2T5 K13R L134F
T19 sequence (whole entry): T8 sequence (whole entry) with Q24R, L134F
How it was run: as §1

OR2T6 (Homo sapiens) = molecular target: T20, OR2T6 (Homo sapiens) (UniProt Q8NHC8)
T20 sequence (whole entry): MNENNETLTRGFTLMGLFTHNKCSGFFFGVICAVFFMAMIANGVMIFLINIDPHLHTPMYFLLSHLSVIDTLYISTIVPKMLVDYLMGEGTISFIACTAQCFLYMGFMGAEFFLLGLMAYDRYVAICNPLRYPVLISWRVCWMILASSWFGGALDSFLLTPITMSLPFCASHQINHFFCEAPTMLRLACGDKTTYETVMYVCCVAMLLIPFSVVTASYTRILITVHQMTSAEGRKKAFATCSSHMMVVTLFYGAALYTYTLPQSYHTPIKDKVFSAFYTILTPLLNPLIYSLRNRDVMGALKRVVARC
How it was run: as §1

Measured: odorant receptor agonist call

CCC1OC(=O)C(O)=C1C (stereo unspecified)
inactive: all assays above

C=CC(C)(O)CCC=C(C)CCC=C(C)C (stereo unspecified)
inactive: OR2T34 (Homo sapiens)

C=CCOC(=O)COCCC(C)C
inactive: OR2T34 (Homo sapiens)

CCCCCCC=CCCC=O
not listed: OR2T3 L256F | OR2T5 K13R L134F
inactive: all other assays above

C=CC(C)(CCC=C(C)C)OC(C)=O (stereo unspecified)
inactive: OR2T34 (Homo sapiens)

OCc1ccccc1
inactive: OR2T34 (Homo sapiens)

CC(=O)OCc1ccccc1
inactive: OR2T34 (Homo sapiens)

CC(C)=CCCC(C)CC=O (stereo unspecified)
inactive: OR2T34 (Homo sapiens)

Cc1cnc(C)c(C)n1
inactive: all assays above

CC(=O)c1c(C)c([N+](=O)[O-])c(C(C)(C)C)c([N+](=O)[O-])c1C
not listed: OR2T2 L104F L262Q | OR2T2 L104F | OR2T2 Q313H | OR2T3 L256F | OR2T3 R298C | OR2T3 Y109H | OR2T5 K13R K41M G45E | OR2T5 K13R L134F
inactive: all other assays above

CCC=C(C)C(O)CCCCC (stereo unspecified)
inactive: OR2T34 (Homo sapiens)

CC1=C(O)C(=O)OC1C (stereo unspecified)
inactive: all assays above

CCCCCC1COCCC1OC(C)=O (stereo unspecified)
inactive: OR2T34 (Homo sapiens)

CC1=C(O)C(=O)C(C)O1 (stereo unspecified)
inactive: all assays above

COC1CC2CC1C1CC(C=O)CC21 (stereo unspecified)
inactive: OR2T34 (Homo sapiens)

CC1CCCCCCCCCCCCC(=O)C1 (stereo unspecified)
not listed: OR2T2 L104F L262Q | OR2T2 L104F | OR2T2 Q313H | OR2T3 L256F | OR2T3 R298C | OR2T3 Y109H | OR2T5 K13R K41M G45E | OR2T5 K13R L134F
inactive: all other assays above
